Measurements as given in ChEMBL document CHEMBL4725330, “The design, synthesis and evaluation of 2-aminobenzoxazole analogues as potent and orally efficacious ChemR23 inhibitors” (Bioorg Med Chem, 2020).

Tests used:
Chemerin-like receptor 1 = target: T1, Chemerin-like receptor 1 (Homo sapiens, UniProt Q99788); assay: Inhibition of chemR23 in human CAL1 cells assessed as inhibition of chemerin-induced intracellular calcium ion concentration preincubated for 45 mins followed by human chemerin addition by FDSS6000 analysis; type: functional, cell-based
T1 sequence (Q99788 whole entry): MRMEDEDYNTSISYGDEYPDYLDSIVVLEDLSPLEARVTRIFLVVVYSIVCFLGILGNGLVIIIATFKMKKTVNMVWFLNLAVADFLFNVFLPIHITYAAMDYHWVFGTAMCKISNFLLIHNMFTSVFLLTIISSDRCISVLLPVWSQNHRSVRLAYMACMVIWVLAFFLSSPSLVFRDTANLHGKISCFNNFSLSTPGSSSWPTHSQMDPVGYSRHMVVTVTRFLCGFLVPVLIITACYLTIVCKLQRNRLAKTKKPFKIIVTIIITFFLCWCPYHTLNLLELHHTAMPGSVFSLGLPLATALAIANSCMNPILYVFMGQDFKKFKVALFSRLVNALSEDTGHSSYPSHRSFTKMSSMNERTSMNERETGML

[1] = Cmax in cynomolgus monkey at 1 mg/kg, po administered as cassette dose by LC-MS/MS analysis; type: ADME, organism-based, Macaca fascicularis; design: route oral, dose 1 mg/kg; conditions: in vivo
How it was run: (§1)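 Cassette oral dosing, 1.0 mg/kg as a suspension in 0.5% methylcellulose, to fed cynomolgus monkeys. Plasma was obtained from blood, deproteinized with ice-cold acetonitrile containing internal standard, and measured by LC/MS/MS against a calibration curve using analyte/IS peak-area ratios. Values are means of three determinations.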

[2] = Half-life in cynomolgus monkey at 1 mg/kg, po administered as cassette dose by LC-MS/MS analysis; type: ADME, organism-based, Macaca fascicularis; conditions: in vivo; how it was run: as §1
[3] = AUC (0 to infinity) in cynomolgus monkey at 1 mg/kg, po administered as cassette dose by LC-MS/MS analysis; type: ADME, organism-based, Macaca fascicularis; design: time infinity, route oral, dose 1 mg/kg; conditions: in vivo; how it was run: as §1
[4] = Fraction unbound in cynomolgus monkey plasma at 1 mg/kg, po administered as cassette dose incubated for 16 to 24 hrs by equilibrium dialysis based LC-MS analysis; type: ADME, organism-based, Macaca fascicularis; conditions: in vivo, time 16-24 hrs
How it was run: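 Monkey plasma diluted with PBS and spiked with compound at 1 µM (final DMSO 0.05% v/v) was equilibrium-dialysed against PBS (membrane MWCO 12000–14000) for 16–24 h at 37 °C in a CO2 incubator. Both sides were deproteinized with acetonitrile containing IS and analysed by LC-MS/MS. Undiluted fu,p was calculated from the diluted value using the dilution factor.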

[5] = Oral bioavailability in cynomolgus monkey at 1 mg/kg and 0.1 mg/kg, iv administered as cassette dose by LC-MS/MS analysis; type: ADME, organism-based, Macaca fascicularis; conditions: in vivo
How it was run: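 Plasma was deproteinized with ice-cold acetonitrile containing internal standard and quantified by LC/MS/MS against a calibration curve from analyte/IS peak-area ratios. Values are means of three determinations.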

[6] = Half-life in cynomolgus monkey at 10 mg/kg, po by LC-MS/MS analysis; type: ADME, organism-based, Macaca fascicularis; conditions: in vivo
How it was run: (§2)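 Single-compound oral dosing, 10 mg/kg as a suspension in 0.5% methylcellulose, to fed cynomolgus monkeys. Plasma was deproteinized with ice-cold acetonitrile plus internal standard and quantified by LC/MS/MS from analyte/IS peak-area ratios on a calibration curve. Values are means of three determinations.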

[7] = AUC (0 to infinity) in cynomolgus monkey at 10 mg/kg, po by LC-MS/MS analysis; type: ADME, organism-based, Macaca fascicularis; design: time infinity, route oral, dose 10 mg/kg; conditions: in vivo; how it was run: as §2
[8] = Ratio of fraction unbound in cynomolgus monkey plasma at 10 mg/kg to IC50 of inhibition of chemR23 in human CAL1 cells; type: organism-based; conditions: in vivo
[9] = Cmax in cynomolgus monkey at 10 mg/kg, po by LC-MS/MS analysis; type: ADME, organism-based, Macaca fascicularis; design: route oral, dose 10 mg/kg; conditions: in vivo; how it was run: as §2
[10] = MRT in cynomolgus monkey at 10 mg/kg, po by LC-MS/MS; type: ADME, organism-based, Macaca fascicularis; conditions: in vivo; how it was run: as §2
[11] = Plasma concentration in cynomolgus monkey at 50 mg/kg, po measured at 2 hrs of administration; type: ADME, organism-based, Macaca fascicularis
How it was run: (§3)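 Cynomolgus monkeys received 50 mg/kg orally as a suspension in 0.5% methylcellulose. Plasma concentrations were measured at 2, 4 and 8 h post-dose, and each animal was reported individually.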

[12] = Induction of chemR23 internalization on pDCs of cynomolgus monkey assessed as chemR23 expression relative to pre-dose at 50 mg/kg, po measured at 8 hrs of administration by flow cytometric analysis
[13] = Drug concentration in cynomolgus monkey at 10 mg/kg, po by LC-MS/MS analysis measured upto 8 hrs; type: ADME, organism-based, Macaca fascicularis; conditions: in vivo, read-out: Ct; how it was run: as §2
[14] = Induction of chemR23 internalization on pDCs of cynomolgus monkey assessed as internalization rate at 50 mg/kg, po measured after 4 hrs of administration by flow cytometric analysis relative to control; type: functional, Macaca fascicularis
How it was run: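 Cynomolgus monkeys received 50 mg/kg orally as a suspension in 0.5% methylcellulose. Blood was drawn before dosing and at 2, 4 and 8 h. pDCs (HLA-DR+CD123+) were stained for ChemR23 and read by flow cytometry as GeoMFI. Internalization was expressed as expression at each time relative to pre-dose. Each animal was reported individually.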

[15] = Plasma concentration in cynomolgus monkey at 50 mg/kg, po measured at 8 hrs of administration; type: ADME, organism-based, Macaca fascicularis; how it was run: as §3
[16] = Induction of chemR23 internalization on pDCs of cynomolgus monkey assessed as chemR23 expression relative to pre-dose at 50 mg/kg, po measured at 2 hrs of administration by flow cytometric analysis
Macaca fascicularis [17] = species: Macaca fascicularis; assay: Induction of chemR23 internalization in whole blood of cynomolgus monkey assessed as internalization rate at 100 uM by flow cytometric analysis relative to control; type: tissue-based
Macaca fascicularis [18] = species: Macaca fascicularis; assay: Induction of chemR23 internalization in whole blood of cynomolgus monkey assessed as internalization rate at 30 uM by flow cytometric analysis relative to control; type: tissue-based
[19] = Induction of chemR23 internalization on pDCs of cynomolgus monkey assessed as chemR23 expression relative to pre-dose at 50 mg/kg, po measured at 4 hrs of administration by flow cytometric analysis
[20] = Plasma concentration in cynomolgus monkey at 50 mg/kg, po measured at 4 hrs of administration; type: ADME, organism-based, Macaca fascicularis; how it was run: as §3

SMILES | IC50 (Chemerin-like receptor 1) [nM] | Cmax [1] [ng/mL] | half-life [2] [h] | AUC(0-inf) [3] [ng·h/mL] | Fu [4] | other results
CCCCN(c1nc2c(-c3cccn3C)cccc2o1)[C@H](C)c1ccc(-c2ccccc2-c2nnn[nH]2)cc1 | 130 | – | – | – | – | –
CCCCN(c1nc2c(C(=O)NS(C)(=O)=O)cccc2o1)[C@H](C)c1ccc(-c2ccccc2-c2nnn[nH]2)cc1 | 14 | 22.6 | 2.7 | 22.2 | 0.103 fraction (unitless) | –
C[C@H](c1ccc(-c2cc(F)ccc2-c2nc(=O)o[nH]2)cc1)N(CC1CC1)c1nc2c(C(=O)O)cccc2o1 | 2.3 | 1490 | 4.1 | 4410 | 0.00977 fraction (unitless) | bioavailability [5]: 82%
CCCCN(c1nc2ccccc2o1)[C@H](C)c1ccc(-c2ccccc2-c2nnn[nH]2)cc1 | – | 12.8 | 3.2 | 44.3 | 0.0713 fraction (unitless) | bioavailability [5]: 1.8%
C[C@H](c1ccc(-c2ccccc2-c2nc(=O)o[nH]2)cc1)N(CC1CC1)c1nc2c(C(=O)O)cccc2o1 | 11 | 3830 | 2.6 | 11600 | 0.00851 fraction (unitless) | bioavailability [5]: 60%
Cc1ccc(-c2nc(=O)o[nH]2)c(-c2ccc([C@@H](C)N(CC3CC3)c3nc4c(C(=O)O)cccc4o3)cc2)c1 | 3.2 | 1490 | 2.8 | 4830 | 0.023 fraction (unitless) | concentration at 2 h [11]: 178 µM; ChemR23 expression [12]: 44%; concentration at 8 h [13]: 206 ng/mL; half-life [6]: 1 h; AUC(0-inf) [7]: 22200 ng·h/mL; Activity [14]: 74%; concentration at 8 h [15]: 30.4 µM; ChemR23 expression [16]: 30%; Ratio [8]: 1; Activity (Macaca fascicularis [17]): 82%; Activity (Macaca fascicularis [18]): 53%; ChemR23 expression [19]: 10%; Cmax [9]: 6950 ng/mL; bioavailability [5]: 58%; concentration at 4 h [20]: 204 µM; MRT [10]: 2.9 h
CCCCN(c1nc2c(C(=O)O)cccc2o1)[C@H](C)c1ccc(-c2ccccc2-c2nnn[nH]2)cc1 | 17 | 115 | 3.7 | 429 | 0.0285 fraction (unitless) | bioavailability [5]: 8.2%
CCCCN(c1nc2c(C(=O)NC)cccc2o1)[C@H](C)c1ccc(-c2ccccc2-c2nnn[nH]2)cc1 | – | 9.74 | 1.3 | 25.7 | 0.0975 fraction (unitless) | –
CCCCN(c1nc2c(-c3nccn3C)cccc2o1)[C@H](C)c1ccc(-c2ccccc2-c2nnn[nH]2)cc1 | – | 79.9 | 3.9 | 152 | 0.299 fraction (unitless) | bioavailability [5]: 7.5%
CCCCN(c1nc2c(C(=O)O)cccc2o1)[C@H](C)c1ccc(-c2cc(F)ccc2-c2nc(=O)o[nH]2)cc1 | 2.7 | 610 | 2.2 | 1630 | 0.00736 fraction (unitless) | –
CCCCN(c1nc2ccccc2o1)[C@H](C)c1ccc(-c2c(F)cccc2-c2nnn[nH]2)cc1 | 160 | – | – | – | – | –
CCCCN(c1nc2ccccc2o1)[C@H](C)c1ccc(-c2c(C)cccc2-c2nnn[nH]2)cc1 | 210 | – | – | – | – | –
CCCCN(c1nc2c(CO)cccc2o1)[C@H](C)c1ccc(-c2ccccc2-c2nnn[nH]2)cc1 | 24 | 9.68 | 1.6 | 20 | 0.112 fraction (unitless) | bioavailability [5]: 0.8%
CCCCN(c1nc2c(NS(C)(=O)=O)cccc2o1)[C@H](C)c1ccc(-c2ccccc2-c2nnn[nH]2)cc1 | 14 | 26.5 | 4.7 | 73.8 | 0.0203 fraction (unitless) | –
CCCCN(c1nc2c(NC(C)=O)cccc2o1)[C@H](C)c1ccc(-c2ccccc2-c2nnn[nH]2)cc1 | 22 | 13.2 | 2.2 | 41.6 | 0.102 fraction (unitless) | –
CCCCN(c1nc2ccccc2o1)[C@H](C)c1ccc(-c2cc(C)ccc2-c2nnn[nH]2)cc1 | 53 | – | – | – | – | –
CCCCN(c1nc2ccccc2o1)[C@H](C)c1ccc(-c2ccc(C)cc2-c2nnn[nH]2)cc1 | 2100 | – | – | – | – | –
CCCCN(c1nc2ccccc2o1)[C@H](C)c1ccc(-c2ccc(Cl)cc2-c2nnn[nH]2)cc1 | > 3000 | – | – | – | – | –
CCCCN(c1nc2c(-c3ccccn3)cccc2o1)[C@H](C)c1ccc(-c2ccccc2-c2nnn[nH]2)cc1 | – | 64 | 5.9 | 248 | 0.129 fraction (unitless) | –
CCCCN(c1nc2ccccc2o1)[C@H](C)c1ccc(-c2ccc(C(F)(F)F)cc2-c2nnn[nH]2)cc1 | > 3000 | – | – | – | – | –
CCCCN(c1nc2c(-c3ccncc3)cccc2o1)[C@H](C)c1ccc(-c2ccccc2-c2nnn[nH]2)cc1 | 300 | – | – | – | – | –

Now from value to compound, other results behind:

IC50 (Chemerin-like receptor 1) [nM] | Cmax [1] [ng/mL] | half-life [2] [h] | AUC(0-inf) [3] [ng·h/mL] | Fu [4] | SMILES | other results
3000 | – | – | – | – | CCCCN(c1nc2ccccc2o1)[C@H](C)c1ccc(-c2ccc(OC)cc2-c2nnn[nH]2)cc1 | –
29 | – | – | – | – | CCCCN(c1nc2c(COC)cccc2o1)[C@H](C)c1ccc(-c2ccccc2-c2nnn[nH]2)cc1 | –
1.2 | 361 | 2 | 1040 | 0.0135 fraction (unitless) | CCCCN(c1nc2c(C(=O)O)cccc2o1)[C@H](C)c1ccc(-c2cc(Cl)ccc2-c2nc(=O)o[nH]2)cc1 | half-life [6]: 2 h; AUC(0-inf) [7]: 7090 ng·h/mL; Ratio [8]: 0.5; Cmax [9]: 2110 ng/mL; bioavailability [5]: 42%; MRT [10]: 4.1 h
75 | – | – | – | – | CCCCN(c1nc2ccccc2o1)[C@H](C)c1ccc(-c2cc(F)ccc2-c2nnn[nH]2)cc1 | –
330 | – | – | – | – | CCCCN(c1nc2c(-n3cccn3)cccc2o1)[C@H](C)c1ccc(-c2ccccc2-c2nnn[nH]2)cc1 | –
> 1000 | – | – | – | – | CCCCN(c1nc2c(-c3cccnc3)cccc2o1)[C@H](C)c1ccc(-c2ccccc2-c2nnn[nH]2)cc1 | –
13 | 27.5 | 3.2 | 104 | 0.411 fraction (unitless) | CCCCN(c1nc2c(C(=O)N(C)C)cccc2o1)[C@H](C)c1ccc(-c2ccccc2-c2nnn[nH]2)cc1 | bioavailability [5]: 6.7%
65 | – | – | – | – | CCCCN(c1nc2ccccc2o1)[C@H](C)c1ccc(-c2cc(Cl)ccc2-c2nnn[nH]2)cc1 | –
1320 | – | – | – | – | CCCCN(c1nc2ccccc2o1)[C@H](C)c1ccc(-c2cc(C(F)(F)F)ccc2-c2nnn[nH]2)cc1 | –
– | 518 | 0.8 | 1300 | 0.0108 fraction (unitless) | C[C@H](c1ccc(-c2cc(Cl)ccc2-c2nc(=O)o[nH]2)cc1)N(CC1CC1)c1nc2c(C(=O)O)cccc2o1 | –
